Measured values as given in ChEMBL document CHEMBL3588826, “Chimeric derivatives of functionalized amino acids and α-aminoamides: compounds with anticonvulsant activity in seizure models and inhibitory actions on central, peripheral, and cardiac isoforms of voltage-gated sodium channels” (Bioorg Med Chem, 2015).
The source made the active and inactive calls. The rule behind the calls is not given here.

What was measured:
Cytochrome P450 2C19 = Cytochrome P450 2C19 (Homo sapiens, UniProt P33261); experiment: Inhibition of human CYP2C19 at 10 uM; type: ADME
Chain of Cytochrome P450 2C19 (P33261 whole entry): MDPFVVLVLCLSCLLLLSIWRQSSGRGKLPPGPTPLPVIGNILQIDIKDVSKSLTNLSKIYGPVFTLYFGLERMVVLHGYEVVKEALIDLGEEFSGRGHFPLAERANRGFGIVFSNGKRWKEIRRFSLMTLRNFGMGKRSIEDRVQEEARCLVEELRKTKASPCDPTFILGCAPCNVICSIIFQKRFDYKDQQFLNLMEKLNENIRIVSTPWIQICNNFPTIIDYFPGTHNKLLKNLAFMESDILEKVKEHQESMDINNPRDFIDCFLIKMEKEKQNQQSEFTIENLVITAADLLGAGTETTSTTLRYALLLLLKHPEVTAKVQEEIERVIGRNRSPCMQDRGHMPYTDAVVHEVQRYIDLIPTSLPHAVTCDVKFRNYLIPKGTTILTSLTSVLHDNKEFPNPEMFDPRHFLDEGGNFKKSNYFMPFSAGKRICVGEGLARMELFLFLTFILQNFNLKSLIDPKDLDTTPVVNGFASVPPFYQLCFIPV
Procedure, shortened: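 Test compound at 10 μM against a human CYP450 panel (CYP1A2, 2B6, 2C8, 2C9, 2C19, 2D6, 3A4/5). Direct inhibition was measured, and time-dependent inhibition was measured after a 30-min preincubation.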

Rattus norvegicus [1] = experiment: Anticonvulsant activity in ip dosed rat assessed as decrease in partial complex or temporal lobe seizures by hippocampal kindeld seizure test; type: functional
Mus musculus = experiment: Anticonvulsant activity in ip dosed corneal kindled seizure mouse model measured after 0.25 hrs; type: functional
[2] = target: Sodium channel protein type 1 subunit alpha (Homo sapiens) (UniProt P35498); experiment: Frequency-dependent inhibition of human Nav1.1 expressed in HEK293 cells assessed as current amplitude at 10 uM by whole cell patch-clamp electrophysiology; type: cell-based
Procedure, shortened: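 Stable HEK293 lines expressing hNav1.1, rNav1.3, hNav1.7 or hNav1.5 were recorded by whole-cell voltage clamp at room temperature, with 10 μM compound versus 0.1% DMSO. A 30-pulse train was applied, and the read-out was the fraction of current remaining at the last pulse normalized to the first. Nav1.5 used hyperpolarized protocols.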

[3] = target: Sodium channel protein type 3 subunit alpha (Rattus norvegicus) (UniProt P08104); experiment: Inhibition of rat Nav1.3 expressed in HEK293 cells assessed as transition of channels to slow-inactivated state at 10 uM measured at -50 mV by whole cell patch-clamp electrophysiology; type: cell-based
Chain of Sodium channel protein type 3 subunit alpha (Rattus norvegicus) (P08104 whole entry): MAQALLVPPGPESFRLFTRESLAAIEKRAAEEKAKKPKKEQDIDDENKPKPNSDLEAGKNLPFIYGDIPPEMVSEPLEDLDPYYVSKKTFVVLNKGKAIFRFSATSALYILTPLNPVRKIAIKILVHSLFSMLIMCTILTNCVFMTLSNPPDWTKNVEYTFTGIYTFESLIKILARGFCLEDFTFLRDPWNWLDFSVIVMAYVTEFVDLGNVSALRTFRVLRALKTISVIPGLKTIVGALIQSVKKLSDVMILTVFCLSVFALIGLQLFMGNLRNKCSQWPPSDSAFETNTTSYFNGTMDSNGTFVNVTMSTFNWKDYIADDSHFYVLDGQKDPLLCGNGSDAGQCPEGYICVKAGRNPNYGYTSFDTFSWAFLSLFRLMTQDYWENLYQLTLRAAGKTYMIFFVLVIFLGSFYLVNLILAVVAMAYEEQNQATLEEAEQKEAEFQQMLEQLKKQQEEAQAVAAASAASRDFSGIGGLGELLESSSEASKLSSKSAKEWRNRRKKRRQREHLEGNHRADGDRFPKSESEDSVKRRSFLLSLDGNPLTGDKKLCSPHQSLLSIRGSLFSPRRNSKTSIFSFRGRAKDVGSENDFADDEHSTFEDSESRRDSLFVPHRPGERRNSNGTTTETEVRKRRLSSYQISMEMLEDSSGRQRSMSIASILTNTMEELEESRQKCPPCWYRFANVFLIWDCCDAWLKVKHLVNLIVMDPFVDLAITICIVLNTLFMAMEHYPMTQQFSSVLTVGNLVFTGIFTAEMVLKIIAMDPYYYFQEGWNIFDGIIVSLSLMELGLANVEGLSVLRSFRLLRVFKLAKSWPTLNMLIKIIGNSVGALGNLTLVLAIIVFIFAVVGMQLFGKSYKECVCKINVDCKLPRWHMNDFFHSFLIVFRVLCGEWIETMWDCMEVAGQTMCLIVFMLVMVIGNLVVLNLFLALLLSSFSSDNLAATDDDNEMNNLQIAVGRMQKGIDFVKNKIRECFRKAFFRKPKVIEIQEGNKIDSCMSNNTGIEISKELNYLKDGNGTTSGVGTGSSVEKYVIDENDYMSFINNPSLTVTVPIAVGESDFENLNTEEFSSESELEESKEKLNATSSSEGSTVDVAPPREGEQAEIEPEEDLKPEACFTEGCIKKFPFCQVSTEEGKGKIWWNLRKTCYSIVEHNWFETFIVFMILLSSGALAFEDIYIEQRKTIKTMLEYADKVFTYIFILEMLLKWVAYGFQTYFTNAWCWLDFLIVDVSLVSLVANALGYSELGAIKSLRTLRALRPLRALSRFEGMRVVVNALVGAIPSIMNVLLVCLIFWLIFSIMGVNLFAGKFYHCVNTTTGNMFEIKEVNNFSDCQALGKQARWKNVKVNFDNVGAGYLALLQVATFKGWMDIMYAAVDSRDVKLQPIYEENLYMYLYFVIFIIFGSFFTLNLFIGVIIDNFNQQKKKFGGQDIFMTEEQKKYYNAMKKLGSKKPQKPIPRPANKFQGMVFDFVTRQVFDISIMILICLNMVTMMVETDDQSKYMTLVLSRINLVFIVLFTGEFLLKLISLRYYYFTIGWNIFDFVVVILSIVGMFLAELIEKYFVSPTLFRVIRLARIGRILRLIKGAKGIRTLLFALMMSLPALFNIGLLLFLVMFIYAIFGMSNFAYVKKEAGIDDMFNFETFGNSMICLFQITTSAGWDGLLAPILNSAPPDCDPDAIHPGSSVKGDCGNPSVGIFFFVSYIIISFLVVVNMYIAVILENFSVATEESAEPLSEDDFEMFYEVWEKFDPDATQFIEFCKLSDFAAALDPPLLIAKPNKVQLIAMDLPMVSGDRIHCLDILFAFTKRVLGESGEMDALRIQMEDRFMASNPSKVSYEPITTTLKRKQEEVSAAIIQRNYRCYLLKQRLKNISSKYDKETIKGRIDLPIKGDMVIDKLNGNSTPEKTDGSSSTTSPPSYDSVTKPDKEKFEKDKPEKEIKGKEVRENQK
Procedure, shortened: (§1)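 HEK293 cells stably expressing hNav1.1, rNav1.3, hNav1.7 or hNav1.5 were grown in DMEM with 10% FBS. Recordings were whole-cell voltage clamp at room temperature, with 10 μM compound versus 0.1% DMSO. Slow inactivation at −50 mV was calculated as 1 minus normalized peak INa. Nav1.5 used hyperpolarized protocols. Data are from 5–6 cells.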

CAD = experiment: Frequency-dependent inhibition of voltage-gated sodium channel in mouse CAD cells assessed as decrease in current amplitude at 10 uM by whole cell patch-clamp electrophysiology; type: cell-based
Procedure, shortened: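 CAD cells, whole-cell voltage clamp at room temperature, with compound at 1, 10 or 30 μM against 0.1% DMSO. Thirty identical test pulses were given at 10 Hz. Current was normalized as peak at pulse N over pulse 1, and the maximal decrement was read at the end of the train. One-way ANOVA with Dunnett's test; 4–10 cells per condition.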

[4] = target: T1, Sodium channel protein type 5 subunit alpha (Homo sapiens, UniProt Q14524); experiment: Inhibition of human Nav1.5 expressed in HEK293 cells assessed as transition of channels to slow-inactivated state at 10 uM measured at -50 mV by whole cell patch-clamp electrophysiology; type: cell-based; settings: hek293, 10 µM; procedure, shortened: as §1
T1 sequence (Q14524 whole entry): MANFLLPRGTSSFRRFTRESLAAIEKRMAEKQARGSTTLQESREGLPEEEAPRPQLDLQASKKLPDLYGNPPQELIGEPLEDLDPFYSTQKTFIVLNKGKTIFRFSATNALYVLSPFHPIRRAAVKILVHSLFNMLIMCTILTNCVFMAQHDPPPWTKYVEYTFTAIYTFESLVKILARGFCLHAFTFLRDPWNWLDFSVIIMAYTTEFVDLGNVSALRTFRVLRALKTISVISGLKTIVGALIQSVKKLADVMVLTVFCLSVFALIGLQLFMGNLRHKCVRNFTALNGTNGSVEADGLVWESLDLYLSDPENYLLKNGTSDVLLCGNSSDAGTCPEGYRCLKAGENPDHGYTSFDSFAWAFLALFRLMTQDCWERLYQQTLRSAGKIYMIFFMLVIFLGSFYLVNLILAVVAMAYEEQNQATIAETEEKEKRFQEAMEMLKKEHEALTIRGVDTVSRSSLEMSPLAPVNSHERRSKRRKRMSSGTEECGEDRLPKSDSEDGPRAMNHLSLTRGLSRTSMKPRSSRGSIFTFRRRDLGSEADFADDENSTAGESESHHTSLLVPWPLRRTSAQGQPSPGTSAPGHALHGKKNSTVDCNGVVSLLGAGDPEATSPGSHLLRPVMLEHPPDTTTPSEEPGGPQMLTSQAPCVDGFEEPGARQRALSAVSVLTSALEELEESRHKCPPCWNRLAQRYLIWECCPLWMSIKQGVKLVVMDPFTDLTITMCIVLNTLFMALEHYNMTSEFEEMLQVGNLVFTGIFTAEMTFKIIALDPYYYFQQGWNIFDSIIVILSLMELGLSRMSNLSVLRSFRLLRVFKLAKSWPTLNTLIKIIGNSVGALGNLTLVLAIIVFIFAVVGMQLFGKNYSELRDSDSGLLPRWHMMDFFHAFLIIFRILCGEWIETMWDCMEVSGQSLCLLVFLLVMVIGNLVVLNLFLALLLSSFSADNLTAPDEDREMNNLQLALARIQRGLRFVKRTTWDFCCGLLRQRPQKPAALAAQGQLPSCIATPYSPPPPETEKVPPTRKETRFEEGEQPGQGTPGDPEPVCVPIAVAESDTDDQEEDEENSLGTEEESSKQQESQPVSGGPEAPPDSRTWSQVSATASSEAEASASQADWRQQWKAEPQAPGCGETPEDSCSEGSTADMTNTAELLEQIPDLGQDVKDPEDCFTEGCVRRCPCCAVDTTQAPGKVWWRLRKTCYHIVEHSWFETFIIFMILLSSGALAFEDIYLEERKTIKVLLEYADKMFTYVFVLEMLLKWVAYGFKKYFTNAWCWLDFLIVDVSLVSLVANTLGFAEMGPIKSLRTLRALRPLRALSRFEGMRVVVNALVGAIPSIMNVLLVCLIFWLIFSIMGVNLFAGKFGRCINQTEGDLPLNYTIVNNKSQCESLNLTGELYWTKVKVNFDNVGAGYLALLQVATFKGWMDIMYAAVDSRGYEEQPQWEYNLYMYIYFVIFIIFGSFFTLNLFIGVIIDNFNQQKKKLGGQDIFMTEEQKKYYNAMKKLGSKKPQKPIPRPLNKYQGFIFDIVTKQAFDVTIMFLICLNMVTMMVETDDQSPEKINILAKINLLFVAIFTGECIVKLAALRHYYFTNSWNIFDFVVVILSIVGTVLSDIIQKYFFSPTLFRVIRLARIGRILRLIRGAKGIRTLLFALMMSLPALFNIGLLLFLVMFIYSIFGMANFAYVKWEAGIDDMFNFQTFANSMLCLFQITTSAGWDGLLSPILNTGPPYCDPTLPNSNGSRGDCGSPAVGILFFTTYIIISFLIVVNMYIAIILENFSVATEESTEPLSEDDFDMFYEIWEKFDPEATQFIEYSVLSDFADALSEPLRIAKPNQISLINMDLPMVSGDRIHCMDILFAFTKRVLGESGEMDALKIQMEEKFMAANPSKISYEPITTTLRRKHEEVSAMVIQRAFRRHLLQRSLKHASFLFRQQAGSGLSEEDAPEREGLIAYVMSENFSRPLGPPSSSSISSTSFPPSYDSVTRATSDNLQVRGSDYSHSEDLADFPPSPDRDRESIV

Rattus norvegicus [5] = experiment: Toxicity in po dosed Sprague-Dawley rat assessed as adverse effects administered via gavage; type: organism-based; settings: in vivo
Procedure, shortened: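 Non-GLP 7-day repeated-dose study in female Sprague-Dawley rats, given by oral gavage at 20, 60 and 180 mg/kg/day. Endpoints: weight bearing, gait coordination, respiratory rate, relative organ weights, clinical chemistry and gross pathology, giving a NOAEL. The ratio divides the NOAEL by the oral MES ED50.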

[6] = target: T1, Sodium channel protein type 5 subunit alpha; experiment: Inhibition of human Nav1.5 expressed in HEK293 cells assessed as half-maximal voltage for steady state fast-inactivation at 10 uM by whole cell patch-clamp electrophysiology (reference value: -96.54 +/-1.64 mV); type: cell-based; settings: hek293, 10 µM
[7] = Ratio of drug level in brain to plasma in Sprague-Dawley rat at 5 mg/kg, iv and 20 mg/kg, po measured after 6 hrs; type: ADME, organism-based; settings: read-out: BPR
Procedure, shortened: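 Pharmacokinetics in Sprague-Dawley rats given a single iv dose of 5 mg/kg or an oral dose of 20 mg/kg.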

COC[C@@H](NC(C)=O)C(=O)NCc1ccc(Oc2cccc(OC(F)(F)F)c2)cc1
inhibition (INH) (Cytochrome P450 2C19): Not Active
ED50 (Rattus norvegicus [1]): 22 mg/kg
ED50 (Mus musculus): 41 mg/kg
inhibition [2]: inactive
inhibition [3]: Active
inhibition (CAD): 39%
inhibition (INH) [4]: Active
NOAEL (Rattus norvegicus [5]): 60 mg/kg/day
V1/2 [6]: -95.36 mV
Kp at 6 h [7]: 1.2
